Screens (PubChem BioAssay)
Lung fibro prol: blocks proliferation of human lung fibroblasts. LL 47 human lung fibroblast viability, ATP luminescence; stronger effect = lower value. viability, % at 10 µM. actives 1.1% (n = 85,000);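 active means viability at or below 50% in the single dose screen; inactive means viability above 50%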;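 further: compound exposure lasted 72 h before the ATP readout; 100% = median luminescence of untreated cell-only wells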
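Material: Human LL 47 lung fibroblast cells | Input: 1,150 cells/well | Buffer or medium: IMEM plus 15% FBS | Compound dosing: 0.1% DMSO in all compound wells | Times: Overnight cell rest, 72 h compound treatment at 37 °C | Signal: CellTiter-Glo luminescence measuring cellular ATP | Measure: % viability versus median cells-only luminescence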
HCT116 bCat-KO: beta-catenin-lacking colon tumor cell growth suppression; HCT116 beta-catenin knockout viability, CellTiter-Glo, 60 h; stronger effect = lower value; viability, % at 10 µM; actives 1.5% (n = 140,000); AID 818;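 active means viability at or under a set limit, the compound median less 4 SD, cut at about 6% in these data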;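 further: 0% = Hyamine 1622 control at 20 µM and 100% = untreated cell control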
HUVEC prolif 384: blocks proliferation of human endothelial cells | actives 1.1% (n = 86,000) | AID 648 | HUVEC proliferation, CellTiter-Glo luminescence, 72 h; stronger effect = lower value | viability, % at 10 µM (by protocol);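 active means viability at or below 30%; inactive means viability above 30%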;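 further: 100% = median luminescence of DMSO-only cell control wells on each plate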
HCT116 PTEN-null: growth suppressors of cells with PTEN tumor suppressor deletion; HCT116 PTEN-null viability, CellTiter-Glo, 60 h; stronger effect = lower value; viability, % at 10 µM; actives 1.2% (n = 140,000);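 active means viability at or below a set limit, 4 SD under the median of all tested compounds, cut at about 3.7% in these data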;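 further: PTEN knockout HCT116 line with beta catenin targeted HCT116 as companion control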
H69AR inhibit: blocks growth of human H69AR lung tumor cells; H69AR lung tumor viability, ATP luminescence, 72 h; stronger effect = lower value; AID 598; viability, % at 10 µM; actives 6% (n = 85,000);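 active means viability at or below 40%; inactive means viability above 40%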;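 further: multidrug resistant small cell line overexpressing MRP-1 efflux transporter; 100% = mean luminescence of untreated control wells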
* marks the source's active call; other numbers are inactive results; · = no result shown. Shown is part of a subset that was picked to be rich in hits.

SMILES	Lung fibro prol	HCT116 bCat-KO	HUVEC prolif 384	HCT116 PTEN-null	H69AR inhibit
O=C(c1ccc(S(=O)(=O)c2ccccc2Cl)c([N+](=O)[O-])c1)N1CCCCCC1	·	20	·	25	·
CC1CCCCN1C(=O)CSc1nc(C2CC2)nc2c1cnn2-c1ccccc1 (centres undefined)	·	80	·	76	·
C[C@H](NS(=O)(=O)c1ccccc1F)C(=O)OCC(=O)N1CCc2ccccc21	102	98	101	97	97
CCCCCCCCCCCCCCCC[n+]1cccc2ccccc21	·	1.4*	·	1.7*	·
COc1cc2[nH]c(=O)n(CCCCCC(=O)N3CCN(c4ccccc4)CC3)c(=O)c2cc1OC	97	80	66	68	65
Cc1cc(Cl)ccc1N=c1ssnc1Cl	101	13	40	58	2.2*
O=S(=O)(NCc1ccccc1)c1ccc(S(=O)(=O)N2CCCCC2)cc1	98	72	91	80	82
Brc1ccccc1-c1nnc(SCc2nc3ccccc3s2)o1	·	89	·	86	·
Cc1ccc(S(=O)(=O)N2CCCC(C(=O)Nc3ccc(NC(=O)c4ccccn4)cc3)C2)cc1 (centres undefined)	76	8	75	20	21*
COc1ccc(C2c3c(oc4ccccc4c3=O)C(=O)N2CCN2CCOCC2)cc1OC (centres undefined)	99	·	102	·	83
CC1=CC(=O)C(C(C)C)=C/C1=N/OC(=O)c1cccc([N+](=O)[O-])c1	87	51	104	60	33*
CCCCNc1ncnc2c1cnn2-c1ccccc1	68	15	72	23	13*
Cc1ccccc1-c1nc(CN2CCC(C(=O)NCCCN3CC(C)CC(C)C3)CC2)c(C)o1 (centres undefined)	77	32	14*	36	64
CCSC1(SCC)N=C(N)C2(C#N)C(c3ccccc3)NC3=C(CCC3)C12C#N (centres undefined)	97	76	97	89	78
Cc1ccc(C)c(N2CCN(C(=O)c3ccc(CS(=O)(=O)c4ccccc4C)o3)CC2)c1	78	16	54	21	15*
COc1ccc(CCNC(=O)CSc2nncs2)cc1	·	101	·	106	·
Cc1ccc(N(CC(=O)NCCc2ccc(F)cc2)S(=O)(=O)c2ccc(Cl)c([N+](=O)[O-])c2)c(C)c1	·	1.5*	·	1.4*	·
Cc1ccc(-n2nnnc2-c2cnc3cc4c(cc3c2C)OCO4)cc1	·	80	·	85	·
Cc1ccc(NC(=O)CSC(N)=O)cc1Cl	98	74	59	62	18*
COc1ccc(OCC(=O)N/N=C(/C)Cc2ccccc2)cc1	·	105	·	103	·
CCCCCc1c(C)c(C#N)c2nc3ccccc3n2c1-n1ccnc1C	·	77	·	70	·
CCN(CC)c1ccc(/C=N/NC(=O)Cc2cccs2)c(O)c1	·	5.2*	·	6	·
O=S(=O)(Nc1nccs1)c1ccc(Cl)cc1	103	98	95	100	87
Cc1c(-c2ccc(F)cc2)[n+](=O)c2c(n1[O-])CCCCC2	·	93	·	102	·
COC(=O)c1ccc2c(=O)n(Cc3ccco3)c(SCC(=O)Nc3ccccc3Cl)nc2c1	91	68	24*	21	17*
SMILES	Lung fibro prol	HCT116 bCat-KO	HUVEC prolif 384	HCT116 PTEN-null	H69AR inhibit
COc1cccc(-c2nnc3sc(-c4ccc(C)cc4)nn23)c1	·	50	·	48	·
Cc1sc2c(=O)n3c(nc2c1C(=O)NCCCN1CCOCC1)CCCCC3	101	107	104	1.5*	81
O=Cc1ccccc1OCCOc1ccccc1C=O	54	15	47	11	23*
COc1ccc(-c2nc3c(c4nnc(SC(C)C(=O)Nc5ccccc5)n24)COC(C)(C)C3)cc1 (centres undefined)	·	5.2*	·	38	·
O=C(N/N=C/C=C\c1ccccc1[N+](=O)[O-])c1cccs1	·	76	·	79	·
COC(=O)c1ccc(N=c2sc(C(=O)OC)cc(=O)n2C)cc1	55	·	58	·	24*
CC(=O)Nc1ccc(S(=O)(=O)N(C)CC(=O)OCC(=O)c2cc(C)n(-c3ccc4c(c3)OCO4)c2C)cc1	·	93	·	93	·
O=C(NCC1CCCO1)c1ccccc1 (centres undefined)	105	95	99	104	91
c1csc(C(c2nnnn2C2CCCC2)N2CCCC3(CCCCC3)C2)c1 (centres undefined)	91	58	114	52	79
CCn1cc(C(=O)NCc2ccc3c(c2)OCO3)c(=O)c2cc(F)c(N3CCN(C)CC3)cc21	92	2.5*	79	2.3*	21*
Cn1cnc([N+](=O)[O-])c1S(=O)(=O)c1ccc(Cl)cc1	·	1.6*	·	1.7*	·
CCC(=O)N1CCc2cc(Br)cc(S(=O)(=O)N3CCCCCC3)c21	104	86	100	79	75
